For assay [1], the target named is T1, Prostaglandin G/H synthase 2 (Homo sapiens) (UniProt P35354).
T1 sequence (whole entry): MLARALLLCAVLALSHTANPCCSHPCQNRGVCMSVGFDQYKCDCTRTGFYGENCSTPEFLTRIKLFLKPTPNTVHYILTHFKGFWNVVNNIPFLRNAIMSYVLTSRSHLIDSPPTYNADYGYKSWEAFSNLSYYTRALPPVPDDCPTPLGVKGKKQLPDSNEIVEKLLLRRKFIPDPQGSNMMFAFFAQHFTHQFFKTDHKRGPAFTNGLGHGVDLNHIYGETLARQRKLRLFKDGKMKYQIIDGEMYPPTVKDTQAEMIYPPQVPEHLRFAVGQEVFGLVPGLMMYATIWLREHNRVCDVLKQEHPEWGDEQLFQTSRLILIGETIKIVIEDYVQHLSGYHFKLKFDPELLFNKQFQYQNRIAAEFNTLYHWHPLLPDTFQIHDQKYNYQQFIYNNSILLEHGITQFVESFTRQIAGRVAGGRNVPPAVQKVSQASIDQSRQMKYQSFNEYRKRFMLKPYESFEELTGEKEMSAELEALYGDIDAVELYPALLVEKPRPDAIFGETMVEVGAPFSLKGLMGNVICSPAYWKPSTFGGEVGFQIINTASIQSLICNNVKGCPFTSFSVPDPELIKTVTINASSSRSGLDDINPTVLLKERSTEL
Nature of the assay: Inhibition of recombinant human COX2 using […] at 10 uM by LC-MS/MS analysis. A digest of the protocol:
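Ovine COX-1 and recombinant human COX-2 tested directly with a commercial COX inhibitor screening kit, following the manufacturer's protocol. COX-derived PGH₂ reduced with SnCl₂; the resulting PGE₂, PGD₂ and PGF₂a diluted in MeOH, spiked with deuterated internal standards and quantified by SPE and LC–MS/MS.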

Assay [2] addresses T1, Prostaglandin G/H synthase 2 (Homo sapiens). The experiment in a line: Inhibition of LPS-stimulated COX2 in human whole blood assessed as reduction in PGF2alpha production by measuring remaining activity at 100 uM preincubated for 15 mins followed by LPS addition measured after 24 hrs by LC-MS/MS analysis. A digest of the protocol:
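Heparinized human whole blood (500 µL) mixed with compound in DMSO, with acetylsalicylic acid added to block COX-1, held 15 min at 37 °C, then stimulated with LPS in autologous plasma to induce COX-2/mPGES-1. After 24 h at 37 °C, samples chilled 5 min on ice; plasma collected, prostaglandins extracted and measured by LC–MS/MS. Remaining activity given relative to vehicle control.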

Assay [3] addresses T2, Polyunsaturated fatty acid 5-lipoxygenase (Homo sapiens) (UniProt P09917).
T2 sequence (whole entry): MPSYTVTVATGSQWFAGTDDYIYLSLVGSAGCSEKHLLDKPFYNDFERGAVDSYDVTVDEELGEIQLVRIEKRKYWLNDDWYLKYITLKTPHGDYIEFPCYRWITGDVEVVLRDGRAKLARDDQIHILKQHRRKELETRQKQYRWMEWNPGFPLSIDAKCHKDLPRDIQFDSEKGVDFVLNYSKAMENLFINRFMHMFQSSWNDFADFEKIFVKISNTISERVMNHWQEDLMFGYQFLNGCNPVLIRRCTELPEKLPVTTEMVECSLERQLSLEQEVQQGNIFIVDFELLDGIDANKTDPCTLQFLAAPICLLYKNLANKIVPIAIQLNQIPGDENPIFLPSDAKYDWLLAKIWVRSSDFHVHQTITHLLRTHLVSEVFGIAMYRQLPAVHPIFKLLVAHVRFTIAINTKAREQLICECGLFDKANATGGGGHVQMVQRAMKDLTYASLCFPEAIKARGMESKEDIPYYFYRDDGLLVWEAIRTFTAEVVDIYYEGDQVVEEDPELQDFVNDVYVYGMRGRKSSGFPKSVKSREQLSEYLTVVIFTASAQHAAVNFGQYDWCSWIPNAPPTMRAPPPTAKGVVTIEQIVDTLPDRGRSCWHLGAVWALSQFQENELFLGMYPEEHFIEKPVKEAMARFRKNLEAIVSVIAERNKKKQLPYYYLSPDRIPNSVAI
Nature of the assay: Inhibition of calcium ionophore (A23187)-stimulated human 5-LO assessed as reduction of LTB4 production by measuring remaining activity at 100 uM preincubated for 15 mins followed by calcium ionophore (A23187) addition measured after 15 mins by LC-MS/MS analysis. A digest of the protocol:
(§1)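 Heparinized human whole blood (500 µL) preincubated with compound 15 min at 37 °C, then stimulated with 20 µM calcium ionophore A23187 in autologous plasma for 15 min at 37 °C. Plasma spiked with deuterated LTB₄ and HETE internal standards, extracted into ethyl acetate, analysed by LC–MS/MS. Inhibition scored when a level fell by 33% or more versus control.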

The target of assay [4] is T3, Prostaglandin E synthase (Homo sapiens) (UniProt O14684).
T3 sequence (whole entry): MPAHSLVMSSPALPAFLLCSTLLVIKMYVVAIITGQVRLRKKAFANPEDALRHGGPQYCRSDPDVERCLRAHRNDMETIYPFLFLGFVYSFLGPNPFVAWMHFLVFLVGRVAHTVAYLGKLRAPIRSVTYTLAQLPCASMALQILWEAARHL
The experiment in a line: Inhibition of mPGES-1 in human HeLa cells using PGH2 as substrate assessed as inhibition of IL-1beta/TNFalpha-stimulated PGE2 production at 5 uM preincubated for 30 mins followed by substrate addition measured after 1 min by LC-MS/MS analysis. The assay is classed as cell-based. A digest of the protocol: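 Microsomal fraction from HeLa, NIH-3T3 or RAW 264.7 cells, obtained by sonication and ultracentrifugation, resuspended in 0.1 M KPi pH 7.4 with 2.5 mM reduced GSH. Protein at 0.15 mg/mL (HeLa, NIH) or 0.3 mg/mL (RAW) incubated with compound 30 min on ice. Reaction started with 20 µM PGH₂, stopped after 1 min with FeCl₂/citric acid. PGE₂ quantified by SPE and LC–MS/MS. IC50 from four-parameter logistic fit of increasing concentrations.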

The target in assay [5] is T3, Prostaglandin E synthase (Homo sapiens). The experiment in a line: Inhibition of mPGES-1 in human HeLa cells using PGH2 as substrate assessed as inhibition of IL-1beta/TNFalpha-stimulated PGE2 production at 100 uM after 24 hrs by LC-MS/MS analysis. Type of assay: cell-based. A digest of the protocol: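 HeLa cells (2 × 10⁴ per well) grown 24 h at 37 °C, then given fresh medium with 1 ng/mL IL-1b + 5 ng/mL TNFa (or PBS for unstimulated control) plus compound (1, 10 or 100 µM) or DMSO for 24 h at 37 °C. Supernatant mixed with H₃PO₄, EDTA and deuterated internal standards; PGE₂ measured by SPE and LC–MS/MS.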

Assay [6] addresses Prostaglandin G/H synthase 1 (Homo sapiens) (UniProt P23219). Nature of the assay: Inhibition of COX1 in human whole blood assessed as reduction in PGD2 production by measuring remaining activity at 100 uM after 1 hr by LC-MS/MS analysis.
Assay [7] concerns the target T2, Polyunsaturated fatty acid 5-lipoxygenase (Homo sapiens). The experiment in a line: Inhibition of calcium ionophore (A23187)-stimulated human 5-LO assessed as reduction of 5(S)-HETE production by measuring remaining activity at 100 uM preincubated for 15 mins followed by calcium ionophore (A23187) addition measured after 15 mins by LC-MS/MS analysis. A digest of the protocol:
as §1

In ChEMBL document CHEMBL3091291, “Synthesis and pharmacological characterization of benzenesulfonamides as dual species inhibitors of human and murine mPGES-1” (Bioorg Med Chem, 2013) one finds inhibition and Activity data, which are given here for 5 compounds.

Active and inactive are the calls of the source. The rule behind the calls is not given here.

Chain of Prostaglandin G/H synthase 1 (Homo sapiens) (P23219 whole entry): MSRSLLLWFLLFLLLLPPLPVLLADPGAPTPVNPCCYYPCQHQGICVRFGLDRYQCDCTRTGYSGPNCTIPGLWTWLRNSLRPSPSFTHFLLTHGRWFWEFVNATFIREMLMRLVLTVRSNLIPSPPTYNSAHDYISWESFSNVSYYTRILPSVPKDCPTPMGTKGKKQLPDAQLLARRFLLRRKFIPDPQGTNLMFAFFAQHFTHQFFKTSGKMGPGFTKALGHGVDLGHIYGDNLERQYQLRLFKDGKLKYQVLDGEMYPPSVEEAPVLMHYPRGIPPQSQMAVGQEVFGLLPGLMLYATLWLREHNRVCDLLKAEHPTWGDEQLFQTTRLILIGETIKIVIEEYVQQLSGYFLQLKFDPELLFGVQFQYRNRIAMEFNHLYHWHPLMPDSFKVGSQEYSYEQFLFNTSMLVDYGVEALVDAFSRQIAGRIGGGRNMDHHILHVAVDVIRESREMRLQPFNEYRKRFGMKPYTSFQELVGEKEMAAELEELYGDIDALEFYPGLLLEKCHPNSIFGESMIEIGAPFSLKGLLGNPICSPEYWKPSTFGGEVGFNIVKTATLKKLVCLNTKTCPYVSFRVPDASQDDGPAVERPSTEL

For the compound `COc1ccc(CN(Cc2ccccc2)S(=O)(=O)c2ccc(C(=O)O)cc2)cc1`, the inhibition in assay [1] is < 0%; in assay [4] it was 39.9%. Further, the Activity in assay [2] was 107%; in assay [3], 110%; in assay [6] it was 89.2%; in assay [7], 120%. For the same compound, the inhibition entry in assay [5] was “Active”.

As to `COc1ccc(CN(CC2CCCCC2)S(=O)(=O)c2ccc(C(=O)O)cc2)cc1`, the values for the inhibition in assay [1] and in assay [4] were 18.5% and 67.9%, respectively. Moreover, the Activity is 114% in assay [2], 60.4% in assay [3], 110% in assay [6] and 65.6% in assay [7]. Moreover, the inhibition entry in assay [5] was “Active”.

On to `O=C(O)c1ccc(S(=O)(=O)N(Cc2ccccc2)c2ccc(Oc3ccccc3)cc2)cc1`, for which the inhibition in assay [1] was < 0%; in assay [4] it was 79.8%. In addition, the Activity in assay [2] came out at 86.8%; in assay [3], 140%; in assay [6], 48.5%; in assay [7], 125%. Moreover, the inhibition result in assay [5] was “Active”.

On to `O=C(O)c1ccc(S(=O)(=O)N(Cc2ccccc2)Cc2ccc(Nc3ccccc3)cc2)cc1`, for which the inhibition is 12.9% in assay [1] and 78.5% in assay [4]. Also, the Activity worked out at 90.9% in assay [2], 47% in assay [3], 109% in assay [6] and 56.2% in assay [7]. Moreover, the inhibition result in assay [5] is “Active”.

Turning to `O=C(O)c1ccc(S(=O)(=O)N(Cc2ccccc2)Cc2ccc(Oc3ccccc3)cc2)cc1`, the inhibition in assay [1] amounted to 3.1%; in assay [4], 90%. In addition, the Activity in assay [2] came to 92.5%; in assay [3] it was 90.8%; in assay [6] it was 61.5%; in assay [7], 98.7%. For the same compound, the inhibition result in assay [5] was “Active”.
